Results as given in ChEMBL document CHEMBL4814013, “Scaffold repurposing of fendiline: Identification of potent KRAS plasma membrane localization inhibitors” (Eur J Med Chem, 2021).
The source made the active and inactive calls. The calls are words filed in the database; no cut-off is given here.

How the values were obtained:
MIA PaCa-2 [1] = test: Antitumor activity human MIA PaCa-2 cells harboring KRAS mutation xenografted in nu/nu mouse assessed as induction of apoptosis by measuring increase in cleaved caspase 3 level in tumor at 1 to 5 mg/kg, ip administered once daily for 5 days with 2 days break by immunohistochemistry; type: functional, organism-based; settings: dose 1-5 mg/kg, time 5.0 day
Summary of the method: (§1)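 Paraffin tumor sections of 4–5 µm were deparaffinized and given heat antigen retrieval in 10 mM sodium citrate. Endogenous peroxidase was quenched and sections blocked in 2.5% normal goat serum. Primary antibody (pERK or cleaved caspase 3) applied overnight at 4 °C, biotinylated secondary 1:250 for 45 min at rt, then ABC reagent 30 min and DAB development. Rabbit IgG served as control.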

Caco-2 = test: Antiproliferative activity against human Caco-2 cells expressing wild type KRAS assessed as reduction in cell growth incubated for 72 hrs by CyQuant proliferation assay; type: functional, cell-based; settings: Caco-2, 72 h
Summary of the method: (§2)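 Cells seeded in 96-well plates; after 24 h fresh growth medium with 0.1% DMSO vehicle or drug added (highest dose 30 µM for cancer lines), grown 72 h at 37 °C, 5% CO2. Live cell number measured by CyQUANT fluorescence. IC50 from three independent experiments. MEFs were isogenic lines carrying oncogenic BRAF or KRAS.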

[2] = Antiproliferative activity against human MPANC96 cells expressing KRAS mutant assessed as reduction in cell growth incubated for 72 hrs by CyQuant proliferation assay; type: functional, cell-based; settings: MPANC96, 72 h; summary of the method: as §2
MDCK [3] = test: Reduction in expression of human GFP-tagged ASM transfected in dog MDCK cells at 5 uM incubated for 48 hrs by western blot analysis; type: functional, cell-based; settings: Canis lupus familiaris
Summary of the method: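 SMPD1-GFP-expressing MDCK cells treated 48 h with 5 µM compound, washed in cold PBS and lysed in Tris pH 7.5 buffer with NaF, EGTA, DTT, vanadate, 1% NP40 and protease inhibitors. 20 µg of protein resolved by SDS-PAGE and immunoblotted. Signals detected by enhanced chemiluminescence and quantified by densitometry.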

BXPC-3 = test: Antiproliferative activity against human BXPC-3 cells expressing wild type KRAS assessed as reduction in cell growth incubated for 72 hrs by CyQuant proliferation assay; type: functional, cell-based; settings: BXPC-3, 72 h; summary of the method: as §2
NCI-H1299 = test: Antiproliferative activity against human NCI-H1299 cells expressing wild type KRAS assessed as reduction in cell growth incubated for 72 hrs by CyQuant proliferation assay; type: functional, cell-based; settings: NCI-H1299, 72 h; summary of the method: as §2
MEF [4] = test: Antiproliferative activity against mouse MEF cells expressing KRAS G12V mutant assessed as reduction in cell growth incubated for 72 hrs by CyQuant proliferation assay; type: functional, cell-based; summary of the method: as §2
Mus musculus [5] = test: In vivo inhibition of ASM in nu/nu mouse xenografted with human MIA PaCa-2 cells harboring KRAS mutation assessed as increase in SM accumulation in tumor at 12.5 mg/kg, ip administered once daily for 5 days with 2 days break by GFP-lysenin staining based confocal laser microscopy; type: functional, organism-based; settings: time 5.0 day
Summary of the method: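 Sections of MiaPaCa-2 xenograft tumors from i.p.-treated nu/nu mice (12.5 mg/kg) stained with GFP-tagged lysenin to detect sphingomyelin.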

MEF [6] = test: Cytotoxicity against mouse MEF cells expressing BRAF V600E mutant and wild type KRAS assessed as reduction in cell growth incubated for 72 hrs by CyQuant proliferation assay; type: functional, cell-based; summary of the method: as §2
HEC-1-A = test: Antiproliferative activity against human HEC-1-A cells expressing mutant KRAS assessed as reduction in cell growth incubated for 72 hrs by CyQuant proliferation assay; type: functional, cell-based; summary of the method: as §2
MDCK [7] = test: Inhibition of ASM in dog MDCK cells co-expressing recombinant full length mGFP-tagged KRAS G12V mutant and mCherry-CAAX assessed as reduction in plasma membrane localization of KRAS mutant at 10 uM incubated for 48 hrs followed by incubation with recombinant ASM in continued presence of compound for 60 mins by confocal microscopic analysis; type: cell membranes; settings: Canis lupus familiaris, time 49.0 hrs
Summary of the method: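 MDCK cells stably co-expressing mGFP-KRAS G12V and mCherry-CAAX seeded on glass coverslips and grown 48 h with or without compound. Medium then replaced with fresh medium containing 2 units/mL recombinant ASM, drug continued, for 60 min. Cells mounted in mowiol and imaged by confocal microscopy. Mislocalization scored by Manders coefficient.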

Mus musculus [8] = test: In vivo inhibition of KRAS signaling in nu/nu mouse xenografted with human MIA PaCa-2 cells harboring KRAS mutation assessed as decrease in ERK phosphorylation in tumor at 1 to 5 mg/kg, ip administered once daily for 5 days with 2 days break by immunohistochemistry; type: functional, organism-based; settings: dose 1-5 mg/kg, time 5.0 day; summary of the method: as §1
MIA PaCa-2 [9] = test: Antiproliferative activity against human MIA PaCa-2 cells expressing KRAS mutant assessed as reduction in cell growth incubated for 72 hrs by CyQuant proliferation assay; type: functional, cell-based; settings: MIA PaCa-2, 72 h; summary of the method: as §2
MEF [10] = test: Antiproliferative activity against mouse MEF cells expressing KRAS G12D mutant assessed as reduction in cell growth incubated for 72 hrs by CyQuant proliferation assay; type: functional, cell-based; summary of the method: as §2
Ishikawa = test: Antiproliferative activity against human Ishikawa cells expressing wild type KRAS assessed as reduction in cell growth incubated for 72 hrs by CyQuant proliferation assay; type: functional, cell-based; summary of the method: as §2
[11] = target: T1, Sphingomyelin phosphodiesterase (Homo sapiens) (UniProt P17405); test: Inhibition of human GFP-tagged ASM expressed in dog MDCK cells using sphingomyelin as substrate at 5 uM incubated for 48 hrs by Amplex Red dye based fluorescence analysis; type: cell-based
T1 sequence (whole entry): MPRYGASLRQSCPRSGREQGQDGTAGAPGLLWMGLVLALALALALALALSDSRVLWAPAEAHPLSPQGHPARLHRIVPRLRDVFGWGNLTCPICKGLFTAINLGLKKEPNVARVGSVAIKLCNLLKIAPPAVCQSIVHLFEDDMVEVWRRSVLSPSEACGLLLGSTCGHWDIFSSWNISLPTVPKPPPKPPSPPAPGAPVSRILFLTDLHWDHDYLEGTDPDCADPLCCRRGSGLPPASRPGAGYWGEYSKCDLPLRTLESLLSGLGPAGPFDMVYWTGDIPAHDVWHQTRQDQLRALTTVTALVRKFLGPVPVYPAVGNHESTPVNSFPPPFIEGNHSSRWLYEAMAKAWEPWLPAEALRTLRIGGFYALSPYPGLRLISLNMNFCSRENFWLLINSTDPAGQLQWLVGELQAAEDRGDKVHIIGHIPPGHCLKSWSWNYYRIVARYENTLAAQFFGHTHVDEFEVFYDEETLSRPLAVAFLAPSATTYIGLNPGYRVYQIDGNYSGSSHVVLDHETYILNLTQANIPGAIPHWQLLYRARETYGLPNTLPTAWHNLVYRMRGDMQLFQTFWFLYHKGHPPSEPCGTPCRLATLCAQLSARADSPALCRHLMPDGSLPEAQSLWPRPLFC
Summary of the method: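 MDCK cells stably expressing human SMPD1-GFP treated 48 h at 5 µM. Whole-cell lysate, made without DTT, mixed with 50 mM sodium acetate pH 5.0 plus sphingomyelin and held 1 h at 37 °C. pH then raised to 7.4 with Amplex Red mix (100 µM Amplex Red, 2 U/mL HRP, 0.2 U/mL choline oxidase, 8 U/mL alkaline phosphatase, 100 mM Tris pH 8.0), 60 min at 37 °C. Fluorescence read at Ex 540/Em 590 nm. Controls: 0.1 U/mL SMase (positive), buffer alone (negative).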

[12] = Antiproliferative activity against human MOH cells expressing KRAS mutant assessed as reduction in cell growth incubated for 72 hrs by CyQuant proliferation assay; type: functional, cell-based; summary of the method: as §2
HEC-1B cell line = test: Antiproliferative activity against human HEC-1B cells expressing mutant KRAS assessed as reduction in cell growth incubated for 72 hrs by CyQuant proliferation assay; type: functional, cell-based; summary of the method: as §2
Caenorhabditis elegans = test: In vivo inhibition of KRAS signaling in Caenorhabditis elegans lin-1 L1 harboring let60 […] mutant assessed as reduction in multi-vulva phenotype measured after 4 to 5 days culturing in buffer containing Escherichia coli OP50 by DIC/Nomarski microscopic analysis; type: functional, organism-based; settings: dose 0.1-30 µM, time 4-5 day
Summary of the method: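 let-60 (n1046) or lin-1 L1 larvae cultured in M9 buffer with E. coli OP50 plus DMSO vehicle or compound at 0.1, 0.3, 1, 3, 10 or 30 µM. After 4–5 days, adults were scored for multi-vulva by DIC/Nomarski microscopy.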

NCI-H522 = test: Antiproliferative activity against human NCI-H522 cells expressing wild type KRAS assessed as reduction in cell growth incubated for 72 hrs by CyQuant proliferation assay; type: functional, cell-based; settings: NCI-H522, 72 h; summary of the method: as §2
Mus musculus [13] = test: In vivo inhibition of Ca2+ channel in nu/nu mouse xenografted with human MIA PaCa-2 cells harboring KRAS mutation assessed as blood vessel dialation in tumor at 1 to 5 mg/kg, ip administered once daily for 5 days with 2 days break by immunostaining; type: functional, organism-based; settings: dose 1-5 mg/kg, time 5.0 day
NCI-H1975 = test: Antiproliferative activity against human NCI-H1975 cells expressing wild type KRAS assessed as reduction in cell growth incubated for 72 hrs by CyQuant proliferation assay; type: functional, cell-based; settings: NCI-H1975, 72 h; summary of the method: as §2

IC50 (Caco-2): 14.5 µM
IC50 (BXPC-3): 28.6 µM
IC50 (NCI-H1299): 24.3 µM
inhibition (MDCK [7]): inactive
IC50 (MIA PaCa-2 [9]): 9.2 µM
inhibition [11]: Active
IC50 (NCI-H522): 29.6 µM
IC50 (NCI-H1975): > 30 µM
Structure (SMILES): CC(NCCC(c1ccccc1)c1ccccc1)c1ccccc1 (configuration not stated) [FENDILINE]
Activity (MIA PaCa-2 [1]): inactive
IC50 [2]: 10.8 µM
inhibition (MDCK [3]): inactive
IC50 (MEF [4]): 8.1 µM
inhibition (Mus musculus [5]): Active
IC50 (MEF [6]): 17.8 µM
IC50 (HEC-1-A): 9.48 µM
inhibition (Mus musculus [8]): inactive
IC50 (MEF [10]): 13.1 µM
IC50 (Ishikawa): > 30 µM
IC50 [12]: 11.1 µM
IC50 (HEC-1B cell line): 9.8 µM
inhibition (Caenorhabditis elegans): Dose-Dependent Effect
inhibition (Mus musculus [13]): Active
